EBV gp42 block: blocks Epstein-Barr virus glycoprotein 42 binding | Q1HVG2 | Fluorescence polarization binding assay, mP read-out | inhibition, % (tested at 21.74 µM) | 0.42% of 220,000 active; in the data active = inhibition above about 50%
Target sequence (Q1HVG2 whole entry, looked up): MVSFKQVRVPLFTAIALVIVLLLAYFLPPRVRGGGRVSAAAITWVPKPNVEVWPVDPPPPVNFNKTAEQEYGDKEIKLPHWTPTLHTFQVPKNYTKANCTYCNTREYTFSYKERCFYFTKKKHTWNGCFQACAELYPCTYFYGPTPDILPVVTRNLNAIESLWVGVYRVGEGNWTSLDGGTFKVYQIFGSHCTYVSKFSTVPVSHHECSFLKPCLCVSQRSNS
MCL1-BIM inh: MCL1-BIM-BH3 interaction inhibition (human); GST-MCL1 / FITC-Bim-BH3 fluorescence polarization; inhibition, % at 10.9 µM; 0.68% of 320,000 active;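 active = inhibition above the mean inhibition of all tested compounds plus 3 SD, set per campaign, cut at about 40% in these data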;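 also: higher means more loss of mP so more displacement of Bim peptide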
Mcl1-Bid inh: Mcl-1/Bid interaction inhibition | Q07820 | TR-FRET Mcl-1/Bid-Dy647 peptide binding, 1536-well | inhibition, % at 21.7 µM | 0.97% of 220,000 active;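 active = compounds that cut the binding signal by more than half at the single screening dose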;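 also: His-tagged Mcl-1 with europium anti-His antibody binding Bid BH3 peptide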
RBBP9 inhibitor: inhibitors of human serine hydrolase RBBP9. O75884. recombinant RBBP9, FP-Rh probe fluorescence polarization. inhibition, % at 7.94 µM. 0.2% of 220,000 active. AID 1515;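 active = inhibition above the campaign mean of all tested compounds plus 3 SD, cut at about 14% in these data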
Target sequence (O75884 whole entry, looked up): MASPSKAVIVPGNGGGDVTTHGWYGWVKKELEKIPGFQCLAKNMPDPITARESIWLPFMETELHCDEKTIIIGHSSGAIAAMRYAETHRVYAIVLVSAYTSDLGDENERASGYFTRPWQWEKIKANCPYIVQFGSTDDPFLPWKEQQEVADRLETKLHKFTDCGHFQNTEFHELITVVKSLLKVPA
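Controls: DMSO-treated enzyme wells and wells lacking RBBP9 | Material: RBBP9 protein | Technique: Fluorescence polarization | Replication: Single well per compound, no replicates | Buffer or medium: Tris-NaCl-Pluronic buffer, pH 8.0 | Timing: 30 min compound preincubation, 45 min probe labeling, 25 °C | Read-out basis: Percent inhibition from mP, scaled between DMSO and no-protein wells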
Mcl1-Noxa inh: disrupts binding of human Mcl-1 to Noxa peptide. Q07820. TR-FRET Mcl-1/Noxa peptide binding, 2 h. inhibition, % at 21.7 µM. 1.5% of 220,000 active;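 active = compounds that cut the protein-peptide binding signal by more than 50% relative to plate controls in a single-dose test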;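 also: His-tagged Mcl-1 with rhodamine Noxa BH3 peptide and terbium anti-His antibody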
Mcl-1 Bim block: disrupts Bim peptide binding to human Mcl-1 | Q07820 | Bead-based flow cytometry, Bim peptide-Mcl-1 binding | inhibition, % at 10 µM | 0.1% of 190,000 active; in the data active = inhibition above about 40%
Numbers stand for hits; i = inactive; nt = no result given. The list is not random: actives were taken first. Their share in the collection is about 2.2%.

SMILES	EBV gp42 block	MCL1-BIM inh	Mcl1-Bid inh	RBBP9 inhibitor	Mcl1-Noxa inh	Mcl-1 Bim block
CCCCCCn1nc(C(=O)Nc2nc3c(s2)CCCC3)c2ccccc2c1=O	i	i	i	i	i	45
O=C(CN1C(=O)c2ccccc2C1=O)N1CCCCC1	i	i	99.2	i	i	i
O=C(O)CC(NC(=O)COc1ccc(Cl)cc1Cl)C(=O)O (configuration not stated)	i	i	72	i	i	i
O=C(O)c1cc(-c2ccc(/C=C3/SC(=S)N(Cc4ccccc4)C3=O)o2)ccc1Cl	i	nt	101	i	85	i
COc1ccc2[nH]cc(C3N4CC5(C)CN3CC(C)(C4)C5=O)c2c1 (configuration not stated)	i	i	55	i	i	i
CN(C)c1ccc(N2CC(C)(C)C2=O)cc1	i	i	i	i	63	i
Nc1nc2nc(SCC(=O)N3CCCc4ccccc43)[nH]c2c(=O)[nH]1	i	i	i	i	59	i
Cc1nnc(-c2ccc(Cl)cc2)[nH]c1=O	i	i	i	i	i	i
O=C(Nc1ccc2oc(-c3cccnc3)nc2c1)c1ccc2c(c1)OCCO2	i	i	i	i	53	i
Nc1cc([N+](=O)[O-])ccc1Nc1ccc(O)cc1	i	i	i	i	71.9	nt
Cc1ccc(NC(=O)N(Cc2nc3ccccc3c(=O)[nH]2)Cc2cccs2)cc1	i	i	i	i	i	i
Cc1cccc(NC(=O)CNC(=O)Cc2ccc(S(=O)(=O)N3CCOCC3)s2)c1C	nt	i	nt	nt	nt	nt
COc1ccc(OC)c(NC(=O)CCN2CCCC(C)C2)c1 (configuration not stated)	i	i	51	i	i	i
O=C1c2cccnc2C(Nc2ccc(Br)cc2)N1Cc1cccs1 (configuration not stated)	i	i	62	i	i	i
COc1ccc(Cn2nnnc2C(c2ccc(N(C)C)cc2)N2CCC(C(N)=O)CC2)cc1 (configuration not stated)	i	i	i	i	54	i
CCOC(=O)C1CCN(C(=O)c2cc(S(=O)(=O)N3CCOCC3)c(Cl)cc2Cl)CC1	i	i	95	i	i	i
COc1cc(/C=C2/SC(=S)N(CCC(=O)Nc3ccccc3)C2=O)cc(OC)c1OC	nt	i	nt	nt	nt	nt
Cc1ccc(S(=O)(=O)N(C)C)cc1NC(=O)CN1CCCC1	nt	i	nt	nt	nt	nt
Cc1cccc(NC(=O)C2CCN(c3nc(C)cc(C)n3)CC2)c1	i	i	94.4	i	i	i
Cc1nc2ccccc2[nH]c1=O	i	i	59	i	i	nt
CCN=C1S/C(=C\c2ccc(O)c(OCC)c2)C(=O)N1CC	i	i	i	i	i	i
O=C(O)c1ccc(Nc2nc(-c3cccnc3)cs2)cc1O	nt	i	nt	nt	nt	nt
CCCCn1c(N)c(N(CCOC)C(=O)C2CCN(S(=O)(=O)c3ccc(Cl)cc3)CC2)c(=O)[nH]c1=O	nt	i	nt	nt	nt	nt
CN1CCc2c(sc(NC(=O)c3ccc(S(=O)(=O)N4CCc5ccccc54)cc3)c2C(N)=O)C1	i	i	i	i	52	nt
O=C(CNC(=O)c1ccco1)N=Nc1c(O)[nH]c2ccc(Br)cc12	nt	i	nt	nt	nt	nt
SMILES	EBV gp42 block	MCL1-BIM inh	Mcl1-Bid inh	RBBP9 inhibitor	Mcl1-Noxa inh	Mcl-1 Bim block
Cc1cccc(N(CC(=O)NCCc2ccccc2)C(=O)CCC(=O)Nc2ccccn2)c1C	nt	i	nt	nt	nt	nt
O=C(C1=C[C@@H](c2ccc3c(c2)OCO3)C[C@@H](OCCCCO)O1)N1CCN(Cc2ccc3c(c2)OCO3)CC1	i	i	i	i	i	i
Nc1ccc(N2CCN(C(=O)c3cccs3)CC2)cc1	i	i	i	i	61.3	i
O=C1ON=C(c2ccc(Cl)cc2)/C1=C/c1ccc(O)cc1	i	i	i	i	65.8	i
COc1ccc(-n2cc3c(-c4cccc(Br)c4)nnc(C)c3n2)cc1	i	i	i	i	i	i
CCOC(=O)N1CCC(NC(=O)c2ccc3c(c2)N=C(C)c2c(C)ccc(C)c2S3)CC1	nt	i	nt	nt	nt	nt
CC1=C(C(=O)OCc2ccccc2)C(c2ccccc2OS(=O)(=O)c2ccc(C)cc2)NC(=O)N1CCCC(=O)O (configuration not stated)	nt	i	nt	nt	nt	nt
CCN(c1ccc(NC(=O)c2ccc(Cl)nc2)cc1)C(C)C	i	i	i	i	79	i
Cc1ccc(/C=N/NC(=O)c2ccc3nc[nH]c3c2)o1	i	i	i	i	55	nt
COc1cccc(N2CC(C(=O)Nc3c(C(N)=O)oc4ccccc34)CC2=O)c1 (configuration not stated)	nt	i	nt	nt	nt	nt
O=C(Nc1ccccc1Br)C1CC(=O)N(c2ccc3c4c(cccc24)CC3)C1 (configuration not stated)	i	i	i	i	i	i
CC1(C)Oc2ccc3ccc(=O)oc3c2C[C@H]1O	i	i	83	nt	i	nt
CC(=O)NC(CC(=O)N1CCN(C(C)=O)CC1)c1ccccc1 (configuration not stated)	nt	i	nt	nt	nt	nt
CN(Cc1ccccc1)C(=O)CN1CCN(S(=O)(=O)c2ccc(Cl)c(Cl)c2)CC1	nt	i	nt	nt	nt	nt
CC(C)(C)OC(=O)N[C@@H](C(=O)OC(C)(C)C)c1ccc(Br)cc1	nt	i	nt	nt	nt	nt
COc1cc(/C=N/NC(=O)CSc2ccccn2)ccc1O	i	i	i	i	i	nt
Oc1ccc(/C=N/Nc2nn3cnnc3c3ccccc23)cc1	i	i	i	i	51	nt
Cc1ccc(NC(=O)CN2C(=O)S/C(=C/c3ccc(-c4cccc(C(=O)O)c4)o3)C2=O)cc1	i	nt	i	i	83	i
CC(=O)Nc1cccc(NC(=O)CSc2nccn2Cc2ccccc2)c1	nt	i	nt	nt	nt	nt
COc1ccc2[nH]c3c(=O)n(Cc4ccc(C(=O)N5CCCCCC5)cc4)c(=S)[nH]c3c2c1	i	i	i	i	60	i
O=C(Nc1ccccc1)NC1CCCc2ccccc21 (configuration not stated)	i	i	i	i	i	i
Cn1c2c(c(=O)n(C)c1=O)C(NS(=O)(=O)c1ccc(Cl)cc1)(C(F)(F)F)C(=O)N2 (configuration not stated)	i	i	i	i	53	i
Cn1c(=S)[nH]c2scc(-c3cccs3)c2c1=O	i	nt	i	i	64	i
N#Cc1c2n(c3c(-c4ccccc4)ncnc13)CCC2	i	i	i	i	i	i
Cc1nc2cc(N3CCCCC3)c(NC(=O)c3ccncc3)cc2c(=O)n1Cc1ccc(Cl)cc1	i	i	57.2	i	i	i
O=C(N/N=C/c1c(O)n(-c2ccccc2Cl)c(=O)c2ccccc12)c1cccnc1	i	nt	i	i	55.4	i
Cc1cc(C)c(NC(=O)COC(=O)c2cccc3c2C(=O)c2ccccc2C3=O)c(C)c1	i	i	i	i	i	i
Cc1cc(C)n(Cc2ccccc2F)c(=O)c1C#N	i	i	i	i	i	i
O=C(COC(=O)/C=C/c1ccccc1)NCc1ccc(Cl)cc1	i	i	i	i	i	i

Source: PubChem
